Screening data (PubChem)
The list is not random: actives were taken first. Their share in the collection is about 3%.
KLK7 zymogen act = proKLK7 zymogen activators, primary screen, biochemical, fluorescence intensity. Kallikrein-7 (Homo sapiens), P49862. purified proKLK7, EDANS-DABCYL substrate fluorescence; 100% is mature enzyme control, 0% vehicle. activation, % at 7 µM. hit rate 0.9% among 370,000;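 active = activation above the mean of all tested compounds plus 3 SD, computed per campaign excluding outliers beyond control limits, cut at about 13% in these data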
Tn7 DDE FP = inhibitors of Tn7 peptide binding to fibrin DD(E), primary screen, biochemical, fluorescence polarization, human fibrin, Tn7 probe; inhibition, % at 8.3 µM; FP displacement of FITC-Tn7 peptide from fibrin DD(E); 0% = median of compound wells per plate; hit rate 0.13% among 370,000; Fibrinogen beta chain (Homo sapiens), P02675;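 active = inhibition above the mean of compounds falling within the control limits plus 3 SD of them, cut at about 14% in these data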;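 note: 0% = plate median of compound wells and 100% = 10 µM Aha-Tn7 peptide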
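Test system: human clot-derived fibrin DD(E) complex / Quantity: 2 µM final DD(E) protein / Incubation: 10 min plus 3 h, room temperature / Measured by: fluorescence polarization / Benchmarks: high control of 10 µM Aha-Tn7 peptide / Replicates: singlicate testing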
PLC-beta3 inh = human PLC-beta3 inhibitors, primary screen, biochemical, fluorescence; inhibition, % at 12.2 µM; hit rate 0.18% among 370,000; AID 720704, 2013; 1-phosphatidylinositol 4,5-bisphosphate phosphodiesterase beta-3 (Homo sapiens), Q01970; Purified PLC-beta3, fluorogenic substrate; in the data active = inhibition above about 11%;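 note: 0% = median of compound wells on plate and 100% = full blocker control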
Target sequence (Q01970 whole entry, looked up): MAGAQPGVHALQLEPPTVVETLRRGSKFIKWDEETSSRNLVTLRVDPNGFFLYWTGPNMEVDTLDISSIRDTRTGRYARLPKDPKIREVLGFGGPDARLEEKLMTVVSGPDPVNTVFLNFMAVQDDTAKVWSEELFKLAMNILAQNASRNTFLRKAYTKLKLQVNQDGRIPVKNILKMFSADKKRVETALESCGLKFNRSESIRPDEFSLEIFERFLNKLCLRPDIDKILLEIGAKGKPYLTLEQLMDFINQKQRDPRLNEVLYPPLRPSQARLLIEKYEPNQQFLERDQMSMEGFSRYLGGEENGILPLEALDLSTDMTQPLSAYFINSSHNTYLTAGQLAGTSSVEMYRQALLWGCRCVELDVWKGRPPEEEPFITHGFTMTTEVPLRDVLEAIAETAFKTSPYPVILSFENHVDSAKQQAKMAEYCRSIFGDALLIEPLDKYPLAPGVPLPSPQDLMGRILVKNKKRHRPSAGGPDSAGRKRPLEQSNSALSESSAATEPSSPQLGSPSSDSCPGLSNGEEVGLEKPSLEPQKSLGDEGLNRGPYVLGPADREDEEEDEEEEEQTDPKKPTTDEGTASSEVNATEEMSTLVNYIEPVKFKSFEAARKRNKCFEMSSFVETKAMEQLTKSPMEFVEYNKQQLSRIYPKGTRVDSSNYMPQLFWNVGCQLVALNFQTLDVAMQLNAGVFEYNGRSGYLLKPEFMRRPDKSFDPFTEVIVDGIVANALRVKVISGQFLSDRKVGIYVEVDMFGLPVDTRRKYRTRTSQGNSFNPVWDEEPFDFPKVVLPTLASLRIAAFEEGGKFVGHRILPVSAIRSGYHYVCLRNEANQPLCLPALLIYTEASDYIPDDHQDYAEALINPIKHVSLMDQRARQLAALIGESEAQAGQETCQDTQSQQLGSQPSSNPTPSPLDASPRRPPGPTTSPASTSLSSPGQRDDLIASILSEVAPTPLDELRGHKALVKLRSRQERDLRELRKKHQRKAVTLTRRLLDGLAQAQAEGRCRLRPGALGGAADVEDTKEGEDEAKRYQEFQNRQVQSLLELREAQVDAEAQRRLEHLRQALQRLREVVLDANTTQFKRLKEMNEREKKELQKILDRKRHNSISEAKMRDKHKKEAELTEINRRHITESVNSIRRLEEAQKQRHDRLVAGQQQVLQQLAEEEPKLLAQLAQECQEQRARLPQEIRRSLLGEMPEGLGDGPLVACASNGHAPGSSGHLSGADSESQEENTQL
PLCg1 inh = PLC-gamma1 enzyme inhibitors, primary screen, biochemical, fluorescence, purified enzyme; 1-phosphatidylinositol 4,5-bisphosphate phosphodiesterase gamma-1 (Homo sapiens), P19174; fluorogenic substrate; inhibition, % at 12.2 µM; hit rate 0.84% among 370,000; AID 720700, 2013; in the data active = inhibition above about 9.5%
CendR NRP1 mod = modulators of CendR peptide binding to NRP-1, primary screen, biochemical, fluorescence polarization, uHTS; Neuropilin-1 (Homo sapiens), O14786; FAM-RPARPAR peptide binding to NRP-1; inhibition, % at 25 µM; hit rate 0.85% among 360,000;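 active = inhibition or corrected inhibition above about 18%, plus a signal ratio from 0.5 to 1.5, limit read from the data, passing the limit was not always enough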
DDE Tn6 FP inh = inhibitors of Tn6 peptide binding to fibrin DD(E), primary screen, biochemical, fluorescence polarization, human fibrin, Tn6 probe; Fibrinogen beta chain (Homo sapiens), P02675; Fibrin DD(E) TRITC-Tn6 fluorescence polarization displacement; inhibition, % at 8.3 µM; hit rate 0.21% among 370,000; AID 720509, 2013;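 active = inhibition above a per-campaign cutoff: mean of compounds within control limits plus 3 SD, cut at about 15% in these data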;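 note: 0% = median of all compound wells on the plate and 100% = blocking peptide control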
The depositor's hits bear a star; ! = repeats disagree.

For COC(=O)C1CN(C2CC2)CCS(=O)(=O)N1Cc1cn(Cc2ccc(C)cc2)nn1 (stereo unspecified) the results were KLK7 zymogen act 0, Tn7 DDE FP -4, PLC-beta3 inh 0, PLCg1 inh 1 and DDE Tn6 FP inh 3.
`CC1=NN(c2ccc(F)cc2)C(=O)C1C(c1cccc(O)c1)c1c(C)[nH]n(-c2ccc(F)cc2)c1=O` (stereo unspecified) gave KLK7 zymogen act 0, Tn7 DDE FP 4, PLC-beta3 inh 12*, PLCg1 inh 18*, CendR NRP1 mod 2 and DDE Tn6 FP inh 3.
For CC(C)(C)n1cnc2cc(NC(=O)c3ccccc3)ccc21 the results were KLK7 zymogen act 0, Tn7 DDE FP -3, PLC-beta3 inh -2, PLCg1 inh 2, CendR NRP1 mod 23* and DDE Tn6 FP inh 1.
`c1ccn2c(SCc3ccc4c(c3)OCO4)nnc2c1` gave KLK7 zymogen act 0, Tn7 DDE FP -4, PLC-beta3 inh -3, PLCg1 inh -1, CendR NRP1 mod 24* and DDE Tn6 FP inh 1.
C#CCN(CC=C)Cc1ccc(OC)cc1OC was read as KLK7 zymogen act 0, Tn7 DDE FP 2, PLC-beta3 inh 0, PLCg1 inh 0 and DDE Tn6 FP inh 0.
Screening O=c1c2[nH]c3ccc(F)cc3c2ncn1CCCN1CCOCC1 returned KLK7 zymogen act 0, Tn7 DDE FP 0, PLC-beta3 inh -5, PLCg1 inh -4, CendR NRP1 mod 47* and DDE Tn6 FP inh -7.
COC(=O)c1cc2ccccc2c([N+](=O)[O-])c1O was read as KLK7 zymogen act 0, Tn7 DDE FP -2, PLC-beta3 inh -6, PLCg1 inh -3, CendR NRP1 mod 23* and DDE Tn6 FP inh -3.
Screening O=C(c1ccc(Cn2c(=O)[nH]c3ccccc3c2=O)cc1)N1CCN(c2ccc(Cl)cc2)CC1 returned KLK7 zymogen act 0, Tn7 DDE FP 1, PLC-beta3 inh 2, PLCg1 inh 0, CendR NRP1 mod 25* and DDE Tn6 FP inh 4.
For CSc1ncc(CN2CCc3c([nH]c4ccccc34)C2C(C)(C)C)cn1 (stereo unspecified) the results were KLK7 zymogen act 7, Tn7 DDE FP -6, PLC-beta3 inh -64, PLCg1 inh -50, CendR NRP1 mod -3 and DDE Tn6 FP inh 1.
`COc1cccc(C(=O)N(CCN2CCOCC2)Cc2ccc(OC)c(OC)c2)c1` gave KLK7 zymogen act -1, Tn7 DDE FP -2, PLC-beta3 inh -2, PLCg1 inh 1 and DDE Tn6 FP inh 1.
For CN(Cc1ccccc1F)C(=O)C1CCC(CNS(=O)(=O)c2cccc3cccnc23)CC1 (stereo unspecified) the results were KLK7 zymogen act 0, Tn7 DDE FP 5, PLC-beta3 inh -5, PLCg1 inh -2 and DDE Tn6 FP inh 7.
Screening CCOc1ccc(CCNC(=O)CS(=O)Cc2nc(-c3ccccc3Cl)oc2C)cc1OCC (stereo unspecified) returned KLK7 zymogen act 0, Tn7 DDE FP -3, PLC-beta3 inh -5, PLCg1 inh 2, CendR NRP1 mod 0 and DDE Tn6 FP inh -2.
For O=C(NCc1ccccc1)C1CCC1 the results were KLK7 zymogen act 1, Tn7 DDE FP 9, PLC-beta3 inh 3, PLCg1 inh 7, CendR NRP1 mod 40* and DDE Tn6 FP inh 5.
COc1ccc(-c2cc(NC(=O)Cc3c[nH]c4ccccc34)ccc2Nc2cccnc2)c(OC)c1 was read as KLK7 zymogen act -1, Tn7 DDE FP -4, PLC-beta3 inh -5, PLCg1 inh 0 and DDE Tn6 FP inh -6.
`CCCc1c(-c2ccc(F)cc2)ncn1Cc1ccccc1OC` gave KLK7 zymogen act 1, Tn7 DDE FP 1, PLC-beta3 inh 4, PLCg1 inh 6, CendR NRP1 mod 22* and DDE Tn6 FP inh 1.
For O=C(CSc1nnc(-c2ccc(Cl)cc2)n1-c1ccccc1)NN=Cc1c[nH]c2ccccc12 the results were KLK7 zymogen act 0, Tn7 DDE FP -8, PLC-beta3 inh 3, PLCg1 inh 7 and DDE Tn6 FP inh -6.
For O=C(c1coc2ccc(O)cc12)C1CC1 the results were KLK7 zymogen act -1, Tn7 DDE FP -2, PLC-beta3 inh 1, PLCg1 inh 0, CendR NRP1 mod 19* and DDE Tn6 FP inh 4.
COc1cc(NCCCCCCN)c2ncccc2c1OC was read as KLK7 zymogen act 0, Tn7 DDE FP -5, PLC-beta3 inh -18, PLCg1 inh -14, CendR NRP1 mod 31* and DDE Tn6 FP inh 10.
For C#CCn1c(=NC(=O)c2ccc(S(=O)(=O)N3CCc4ccccc4C3)cc2)sc2cc(S(N)(=O)=O)ccc21 the results were CendR NRP1 mod -9.
`COc1ccc(NC(=O)NS(=O)(=O)c2ccc(C)cc2)cn1` gave KLK7 zymogen act 2, Tn7 DDE FP 48*, PLC-beta3 inh -30, PLCg1 inh -24, CendR NRP1 mod 146 and DDE Tn6 FP inh 11.
For CC(C)C[C@@H](C)C(=O)N(Cc1ccccc1)c1ccccc1 the results were KLK7 zymogen act 0, Tn7 DDE FP -5, PLC-beta3 inh -1, PLCg1 inh 0, CendR NRP1 mod 32* and DDE Tn6 FP inh -4.
FC(F)(F)c1ccc2c(c1)N1CCCC1CN2 (stereo unspecified) was read as KLK7 zymogen act 1, Tn7 DDE FP -2, PLC-beta3 inh -56, PLCg1 inh -38, CendR NRP1 mod -76 and DDE Tn6 FP inh 3.
CC1CCCCN1Cc1nc2ccccc2c(=O)[nH]1 (stereo unspecified) was read as KLK7 zymogen act 0, Tn7 DDE FP -2, PLC-beta3 inh 2, PLCg1 inh 0, CendR NRP1 mod 5 and DDE Tn6 FP inh -6.
Screening CCCNC(=O)c1c(O)c2c([nH]c1=O)CCCC2 returned KLK7 zymogen act 0, Tn7 DDE FP 3, PLC-beta3 inh 4, PLCg1 inh 0, CendR NRP1 mod 0 and DDE Tn6 FP inh 6.
For CN1CCc2c(sc3c2C(=O)NC(c2ccccn2)N3)C1 (stereo unspecified) the results were KLK7 zymogen act -4, Tn7 DDE FP 12, PLC-beta3 inh -153, PLCg1 inh -122, CendR NRP1 mod -1 and DDE Tn6 FP inh 28*.
For CC(C)C[C@@H](CSc1ccccc1)N1CCN(C)CCC1=O the results were KLK7 zymogen act 0, Tn7 DDE FP -6, PLC-beta3 inh 7, PLCg1 inh 9.7*, CendR NRP1 mod 9 and DDE Tn6 FP inh -1.
